An excerpt weighted towards active compounds, which were near 1.8% of everything screened.
CHRM4 agonist – human M4 muscarinic receptor agonists, primary screen, CHO-K1 cells, Fluo-8 calcium fluorescence; Muscarinic acetylcholine receptor M4 (Homo sapiens), P08173; CHO-K1 hM4/Gqi5; vehicle 0%, full acetylcholine response 100%; activation, % at 3 µM; hit rate 0.14% among 360,000; AID 624127, 2012;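 active means activation above the run mean over all test wells plus 3 SD, cut at about 32% in these data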;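 further: peak over basal fluorescence ratio per well then scaled between controls; 0% = DMSO wells and 100% = acetylcholine at EC100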
M4 antag – human M4 muscarinic receptor antagonists, primary screen, CHO cells, Fluo-8 calcium fluorescence; CHO-hM4 cells, ACh EC80; inhibition, % at 3 µM; hit rate 0.73% among 360,000;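 active means inhibition above its plate's cutoff, the mean inhibition of sample wells plus 3 SD, cut at about 27% in these data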;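 further: 0% = acetylcholine EC80 with DMSO and 100% = DMSO without agonist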
M4 PAM – human M4 muscarinic receptor positive allosteric modulators, primary screen, CHO-K1 cells, Fluo-8 calcium fluorescence; Muscarinic acetylcholine receptor M4 (Homo sapiens), P08173; activation, % at 3 µM; CHO-K1 hM4/Gqi5, ACh EC20; 0% = ACh EC20, 100% = maximal ACh; hit rate 0.4% among 360,000;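 active means activation above its plate's cutoff, the mean activation of sample wells plus 3 SD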
M5 antag – human M5 muscarinic receptor antagonists, primary screen, CHO cells, Fluo-8 calcium fluorescence; Muscarinic acetylcholine receptor M5 (Homo sapiens), P08912; CHO-hM5 cells, ACh EC80; inhibition, % at 3 µM; hit rate 0.59% among 360,000; AID 624040, 2012;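 active means inhibition above a per-plate cutoff, the mean of that plate's test compounds plus 3 SD, cut at about 27% in these data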;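 further: 0% = acetylcholine EC80 with DMSO and 100% = DMSO without agonist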
Target sequence (P08912 whole entry, looked up): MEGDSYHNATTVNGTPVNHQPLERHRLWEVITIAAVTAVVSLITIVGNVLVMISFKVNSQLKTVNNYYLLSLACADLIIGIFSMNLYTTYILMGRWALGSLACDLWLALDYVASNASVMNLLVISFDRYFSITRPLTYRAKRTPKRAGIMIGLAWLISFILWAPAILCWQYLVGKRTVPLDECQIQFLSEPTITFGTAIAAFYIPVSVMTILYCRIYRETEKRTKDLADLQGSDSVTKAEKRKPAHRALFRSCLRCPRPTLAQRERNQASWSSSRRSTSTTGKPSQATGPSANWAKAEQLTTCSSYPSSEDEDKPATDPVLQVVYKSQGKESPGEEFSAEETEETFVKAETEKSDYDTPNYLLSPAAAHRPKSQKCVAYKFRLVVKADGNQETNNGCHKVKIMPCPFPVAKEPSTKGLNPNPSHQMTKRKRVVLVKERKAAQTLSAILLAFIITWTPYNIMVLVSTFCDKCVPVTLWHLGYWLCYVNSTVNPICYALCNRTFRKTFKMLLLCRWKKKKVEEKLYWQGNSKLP
CHRM5 agonist – human M5 muscarinic receptor agonists, primary screen, CHO-K1 cells, Fluo-8 calcium fluorescence; Muscarinic acetylcholine receptor M5 (Homo sapiens), P08912; CHO-K1 hM5 cells; 0% DMSO wells, 100% maximal acetylcholine response; activation, % at 3 µM; hit rate 0.19% among 360,000; AID 624037, 2012;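 active means activation above the run's mean over test compounds plus 3 SD, cut at about 23% in these data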;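 further: signal is peak over basal fluorescence ratio across the kinetic read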
M5 PAM – human M5 muscarinic receptor positive allosteric modulators, primary screen, CHO-K1 cells, Fluo-8 calcium fluorescence; Muscarinic acetylcholine receptor M5 (Homo sapiens), P08912; CHO-K1 hM5, ACh EC20 PAM; 0% = ACh EC20, 100% = ACh EC100; hit rate 0.3% among 360,000; activation, % at 3 µM;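 active means activation above the run cutoff, the mean activation of all test compounds plus 3 SD, cut at about 18% in these data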
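Assay system: CHO-K1 hM5 cells. Also added: acetylcholine at EC20 concentration, added after compound. Dosing: 3 µM, single dose. Times: compound preincubation 140 s before EC20 acetylcholine addition. Signal: Fluo-8 calcium fluorescence. Measure: % activation relative to EC20 and EC100 ACh responses. Repeats: singlicate, one well per test compound.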
Starred values were filed as active, the others as inactive; / = no result shown.

SMILES	CHRM4 agonist	M4 antag	M4 PAM	M5 antag	CHRM5 agonist	M5 PAM
COc1ccccc1-c1noc(CCC(=O)Nc2cccnc2)n1	3	-1	-4	6	3	-2
O=C(NNC(=O)c1ccc(Oc2ccc(C3SCCS3)cc2)o1)c1ccc(Cl)cc1	18	27*	-34	17	2	-23
Cc1cc2ccccc2n1CCNC(=O)c1ccc(Br)o1	2	-4	-8	27*	0	-11
Cc1ccc2nc(NC(=O)C3CCN(S(=O)(=O)c4cc([N+](=O)[O-])ccc4Cl)CC3)sc2c1	8	26	-9	30*	-2	-13
N#C/C(=C\c1ccc(N2CCCCC2)o1)C(=O)Nc1cccc(Br)c1	47*	32*	-20	59*	60*	-22
CC(=O)c1cc2c(cc1NS(=O)(=O)c1ccccc1)OCO2	2	30*	-10	14	-7	-5
O=C1C(=NO)CCc2ccccc21	2	-7	4	8	2	-1
O=C(CNCC1(N2CCOCC2)CCCCC1)Nc1ccc(Cl)cc1	1	11	12	10	2	18*
O=C(NCC(c1cccs1)N1CCOCC1)c1ccccc1NS(=O)(=O)c1cccc([N+](=O)[O-])c1 (stereo not given)	7	-6	-2	0	4	-1
COC(=O)Nc1nncs1	-1	0	-9	0	0	4
O=c1c(-c2ccco2)nc2ccccc2n1C(c1ccccn1)c1nc2ccccc2[nH]1 (stereo not given)	2	3	10	-1	1	7
COc1ccc(S(=O)(=O)N2CCCC2)cc1NC(=O)c1ccccc1F	2	-2	4	2	-2	2
O=C(NCCN1CCN(c2cccc(Cl)c2)CC1)Nc1ccccc1	5	2	-13	1	-4	-7
COc1ccc(Cc2nnc(NC(=O)CSc3ccc(C)cc3)s2)cc1OC	95*	-6	1	-3	74*	-5
CCOc1ccc(NS(=O)(=O)c2ccc(NC(=S)NC(=O)CC(C)C)cc2)cc1	13	9	5	20	10	-3
CCCCC(=O)N(C)c1c(CC)nc2c(OCc3cccc(Cl)c3)cccn12	0	8	-6	0	-2	-3
Cc1ccccc1-n1c(Cn2c(=O)sc3ccccc32)nnc1SCC(=O)Nc1nccs1	2	-5	4	-3	2	2
Nc1nc2ccccc2cc1C(=O)NCCCCc1ccccc1	17	14	-8	28*	8	-23
COc1ccc(-c2csc(C(O)c3ccc(F)c(F)c3)n2)cc1 (stereo not given)	33*	3	-7	14	4	-11
COc1cc(/C=C2\S/C(=N/S(=O)(=O)c3ccc(C)cc3)NC2=O)c([N+](=O)[O-])cc1OC	0	13	4	-5	-1	7
O=C(c1c[nH]c(C(=O)C(Cl)(Cl)Cl)c1)c1ccc(F)cc1F	22	0	-2	28*	0	-12
CCc1nnc(NC(=O)CSc2nncc(=O)n2N)s1	1	-6	6	-21	0	24*
Cc1ccc(OCC(=O)N2CCN(C(=O)c3ccncc3)CC2)cc1	1	-4	6	5	-2	0
COc1cc(OC)nc(Oc2cc(C=O)ccc2OC)n1	0	-4	3	2	-3	2
COc1cccc(/C=C2\CCC(C3CCCC3)C2=O)c1 (stereo not given)	1	-2	-1	-6	-1	4
SMILES	CHRM4 agonist	M4 antag	M4 PAM	M5 antag	CHRM5 agonist	M5 PAM
CC1CCCCC12NC(=O)N(CC(=O)N1CCN(S(=O)(=O)c3ccc(Cl)s3)CC1)C2=O (stereo not given)	1	-15	7	-5	0	-1
Cc1[nH]c2ccccc2c1/C=N/NC(=O)c1cc(-c2ccncc2)nc2ccccc12	13	1	-6	24	1	31*
O=C(COC(=O)Cc1ccc(F)cc1)Nc1ccc(Cl)cn1	0	-5	1	-4	-1	1
CC(C)(C)n1nnnc1C(c1cccc(C#N)c1)N1CCN2CCCC2C1 (stereo not given)	0	-3	-1	-3	-6	2
CC1CCN(Cc2ccc(NC(=O)C3CCN(c4nnc(-n5cccc5)s4)CC3)cc2)CC1	5	33*	-16	-4	-5	-5
CC(=O)c1cccc(S(=O)(=O)NC2CCSc3ccccc32)c1 (stereo not given)	2	9	-3	10	-2	-1
Cc1ccc(N2C(=O)c3cccc4c(N)ccc(c34)C2=O)c2cccnc12	16	-2	6	4	38*	-12
CCN(CC)C(=O)c1oc2ccc(S(=O)(=O)N3CC(C)CC(C)C3)cc2c1C (stereo not given)	11	4	-6	30*	-2	-12
O=c1c(Cl)c(O)ccn1C1OC(CO)C(O)C1O (stereo not given)	0	-10	4	-4	3	6
O=C(N/N=C/c1ccccc1)c1ccc(NC(=O)c2ccc(F)cc2)cc1	13	16	24*	17	0	20*
NC(=O)c1ccsc1NC(=O)COC(=O)Cc1ccccc1[N+](=O)[O-]	18	-3	-11	13	9	-14
Cc1ccc(NS(=O)(=O)c2c(C)[nH]c(C)c2C(=O)N2CCCC2)cc1Cl	4	-2	9	8	7	32*
COc1cc(OC)cc(C(=O)NC2CC(C)(C)NC(C)(C)C2)c1	1	1	1	0	1	-3
CC(C)N1CCC1(C)C(=O)Nc1cccc2ccccc12 (stereo not given)	0	-5	1	12	-4	5
C[C@H]1CN=C(N(C)C)N1CCC1CCCCC1	3	6	-1	8	-11	-4
O=C(CCC1CCCN(C(=O)c2cccc(F)c2)C1)N1CCN(c2ccccn2)CC1 (stereo not given)	3	-3	-8	-10	0	0
O=C(C[C@H]1C/C=C\C[C@H](Cc2ccc(F)cc2)C(=O)O[C@@H](c2ccccc2)CNC1=O)N[C@H](CO)Cc1ccccc1	39*	3	8	16	12	-2
Cc1cc(C)c(OCCCCN2CCNCC2)c(C)c1	0	30*	-12	-4	1	5
COC(=O)c1c(NC(=S)NC(=O)c2ccco2)sc2c1CCCC2	0	-2	33*	0	1	1
